Data from ChEMBL document CHEMBL4513216, “Probing the Open Global Health Chemical Diversity Library for Multistage-Active Starting Points for Next-Generation Antimalarials” (ACS Infect Dis, 2020).

Experiment: Toxicity liver stage against HepG2, at 10uM
Format: cell-based
Set-up: test concentration 10 uM, cell line HepG2-A16-CD81EGFP
Details: human, HepG2-A16-CD81EGFP cells; read-out: INHIBITION
In short: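 Uninfected HepG2-A16-CD81EGFP cells, 3 × 10^3 per well, 1536-well, plated on prespotted compound at 10 μM final, parasite-free screening media added to match infected plates; puromycin 10 μM positive, DMSO 0.5% negative; run in parallel with 48 h PbLuc assay at 37 °C, 5% CO2; viability by CellTiter-Glo luminescence, normalized to controls.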

Row | Structure (SMILES) | cytotoxicity at 10 µM [%]
1 | COC(=O)c1ccc(Cn2nc(C)cc2C)cc1 | 10.8
2 | COC(=O)c1cccc2nc([C@H]3CCN(Cc4ccccc4F)C3)oc12 | -5.46
3 | Cc1cccc(O[C@H]2COCCN(Cc3sc(C)nc3C)C2)n1 | -1.5
4 | CCOCCNC(=O)c1cccnc1Sc1cc(OC)ccc1OC | 0.354
5 | Cc1cc(=O)n(CCNC(=O)c2ccccc2Cl)cn1 | -5.07
6 | CNC(=O)c1nc2c(s1)CCN(C(=O)c1ccc(OC)cc1)CC2 | 0.428
7 | CC(C)n1[nH]c(=O)c2c1NC(=O)CC2c1cccc2cccnc12 (centres undefined) | 2.83
8 | Cn1nc(CNC(=O)C2CC2)cc1C1CC1 | 1.96
9 | CC(C)NC(=O)c1ccc2c(c1)nc1n2CCN(C(C)C)C1 | 3.54
10 | CCn1cc(C(=O)N2CCOCC2)cn1 | 0.805
11 | O=C(Nc1cc(-c2cccnc2)no1)C1CCCCC1 | 0.171
12 | CNc1ncc(CN(C)CCN2CCCCC2)cn1 | 17.7
13 | CC(C)N1CCC(Cc2cncc(-c3cccc(C(=O)O)c3)n2)C1 (centres undefined) | 9.11
14 | Cn1cc(C2CCCN2C(=O)c2cnc(-c3ccccn3)s2)cn1 (centres undefined) | -8.1
15 | COc1ccc(OCCN(C)S(=O)(=O)N2CCOCC2)cc1 | 3.11
16 | NC(=O)c1ccc(N2CCN(CCCc3cn[nH]c3)CC2)cc1 | -153
17 | CCS(=O)(=O)CCSc1ccc(Br)cc1 | -7
18 | CN(Cc1cc(Br)cn1C)C(=O)c1cccnc1 | -5.95
19 | COCCNC(=O)NCC(C)c1ccccc1OC (centres undefined) | 0.284
20 | Cc1nc(CN2CCCN(C(=O)c3cccn3C)CC2)cs1 | -2.06
21 | c1cnc(-c2nc(C3CCOC3)no2)cn1 (centres undefined) | 7.09

Row | Structure (SMILES) | cytotoxicity at 10 µM [%]
22 | Cc1noc(C)c1CCCNC(=O)C1CCCN(C(=O)C2CC2)C1 (centres undefined) | -0.185
23 | COc1cc(C(C)=O)ccc1OCC(=O)N(CC(C)C#N)C1CC1 (centres undefined) | -2.45
24 | Cn1c(NCC(=O)N2CCCCC2)c(C#N)c(=O)n(C)c1=O | 5.83
25 | COc1ccc(N(C)C(=O)c2ccc(Cl)c(S(C)(=O)=O)c2)cn1 | -11.2
26 | CC(NC(=O)Nc1cc(F)cc(F)c1)c1nc[nH]n1 (centres undefined) | -4.02
27 | CC(Cn1cccn1)NC(=O)Nc1ccc(N2CCCC2)nc1 (centres undefined) | -0.708
28 | CN(CC(N)=O)Cc1ccc(F)cc1Cl | -3.53
29 | CC(C)c1cc(NC(=O)CN2CCc3nn(C)c(=O)cc3C2)on1 | -4.44
30 | Cc1cc(NC(=O)N2CCOC(C(N)=O)C2)ccc1Br (centres undefined) | -154
31 | COc1ccc(NC(=O)N(CCO)Cc2ccsc2)cc1 | 1.37
32 | Cc1ccc(C(=O)NCC2Cc3ccccc3O2)cc1S(C)(=O)=O (centres undefined) | 1.05
33 | CCCc1cc(N2CCCC2Cn2cc(C)cn2)n2ncnc2n1 (centres undefined) | 3.04
34 | NS(=O)(=O)CCN1CCOC(c2ccsc2)C1 (centres undefined) | 5.31
35 | CC(C)OCc1cccc(NC(=O)N2CCCC(CCC(N)=O)C2)c1 (centres undefined) | 3.49
36 | COc1ccc(C(C)Nc2ncc(C(N)=O)cc2Cl)cc1OC (centres undefined) | 3.54
37 | CC(C#N)NS(=O)(=O)c1ccc2c(c1)N(C)CCC2 (centres undefined) | -4.28
38 | Cc1nc(-c2ccsc2)ccc1C(=O)O | -13.8
39 | Cc1ccccc1[C@@H]1CN(CCOCCO)C[C@H]1C(=O)O | -4.54
40 | Cn1c(Cn2ccnc2)nnc1C1CCN(C(=O)c2ccoc2)CC1 | -120
41 | CC(C)Cc1cc(C(=O)NCC2CCCN(c3ccccn3)C2)on1 (centres undefined) | 0.101
42 | CN1CCCC2(CCN(c3cccc(C(F)(F)F)n3)C2)C1=O (centres undefined) | 7.87

Row | Structure (SMILES) | cytotoxicity at 10 µM [%]
43 | CCc1nc(NC(=O)NCCc2cscn2)nn1C | 2.31
44 | CC(C)Cc1cc(C(=O)NCC2CCCN(Cc3ccco3)C2)on1 (centres undefined) | -5.12
45 | O=C(Nc1ccc(-c2ccco2)cc1)C1CCCN(Cc2ccon2)C1 (centres undefined) | 1.17
46 | CN(Cc1cc(-c2cccnc2)no1)C(=O)C1CCCN1S(C)(=O)=O (centres undefined) | -2.54
47 | CCCn1ccnc1CN1CCCC(O)(CN2CCCC2)C1 (centres undefined) | -2.69
48 | COc1ccc(CN2CCN(c3nccnc3OC)CC2=O)cc1 | 2.82
49 | CC(NC(=O)c1cc2n(n1)CCCN(C(C)C)C2)c1cn2ccsc2n1 (centres undefined) | -3.39
50 | CSCC[C@H](NC(C)=O)c1nc(Cc2ccccc2)n[nH]1 | 5.06
51 | COCCN(C)c1nc(-c2ccncc2)nc2c1CCN(C(C)=O)C2 | -2.16
52 | O=C1CC2(CCN(Cc3ccc(-c4ccn[nH]4)s3)CC2)CN1 | -137
53 | Cc1nc(CN2CCN(C(=O)COc3c(C)ccc(C)c3C)CC2)no1 | -1.4
54 | Cc1cccc2[nH]c(C3CCCN3Cc3ccc(CO)o3)nc12 (centres undefined) | 10.3
55 | NC(=O)CCN1CCc2onc(-c3ccccc3F)c2C1 | 5.21
56 | CCC(C(=O)NC(C)(C)C)n1cccc(OC)c1=O (centres undefined) | -1.04
57 | COc1nccnc1N1CCCC2(C1)C(=O)N(C)c1ccccc12 (centres undefined) | -6.47
58 | O=C(CCCc1ccc(Cl)cc1)N1CCN(C(=O)c2ccc[nH]2)CC1 | 10.7
59 | CN(CCN1CCCCCC1)C(=O)c1cc(CN2CCC(O)CC2)on1 | -17.5
60 | CC(C)CN1CCC(c2nc3c([nH]2)CC(C)(C)CNC3=O)C1 (centres undefined) | -10.6
61 | CCOCC(O)CN1CCN(C(=O)c2ccc(OC)cc2)CC1 (centres undefined) | 5.22
62 | COCC(=O)NC(C)c1cccc(Br)c1 (centres undefined) | -8.13
63 | CS(=O)(=O)c1ccc(CNC(=O)N2CCC(C(N)=O)CC2)cc1 | -3.78

Row | Structure (SMILES) | cytotoxicity at 10 µM [%]
64 | O=C(Cc1ccc2c(c1)OCCO2)NC1CC1 | -11.2
65 | O=C(Cc1ccc(F)c(Br)c1)NC1CCN(CC(F)F)CC1 | -22
66 | Cc1cn2c(n1)CCC(NC(=O)c1cc[nH]n1)C2 (centres undefined) | -8.06
67 | CS(=O)(=O)N1CCC(NC(=O)COc2ccc(Cl)cc2)CC1 | -4.05
68 | Cc1cnn(CC2CCCN2C(=O)c2ccc(F)c(F)c2)c1 (centres undefined) | -7.68
69 | O=C(CCOCC(F)(F)F)N1CCCC(n2ccnc2)C1 (centres undefined) | -8.14
70 | Cc1ccc(CN(CC(=O)N2CCOC(C)C2)C2CC2)cc1 (centres undefined) | -11.9
71 | CCc1nc(CN2CCCN(C(=O)COC)CC2)cs1 | -18.9
72 | O=C(c1csc(-c2cccs2)n1)N1CCCC1Cn1cccn1 (centres undefined) | -4.69
73 | CNC(=O)[C@@H](c1ccccc1OC)N1CCC[C@H]1C(=O)N1CC[C@@H](O)C1 | -2.71
74 | CN1C(=O)CC(c2ccccc2)C12CCN(CCO)CC2 (centres undefined) | 6.47
75 | CN(C)S(=O)(=O)N1CCC2(CC1)CC(Oc1ccccn1)CO2 (centres undefined) | -133
76 | Cc1occc1C(=O)N1CCC2(CCCN(Cc3cccs3)C2)C1 (centres undefined) | 4.3
77 | CS(=O)(=O)N1CCOCC2(CN(Cc3ccccn3)CCO2)C1 (centres undefined) | 3.42
78 | Cc1occc1C(=O)N1C[C@@H](OCc2cccnc2)[C@H]2OCCC[C@@H]21 | 3.16
79 | O=C(c1ccnnc1)N1C[C@@H]2C[C@@H](c3nc(C4CC4)cs3)O[C@@H]2C1 | -124
80 | COc1cccc(-c2n[nH]cc2CNC2CCN(C(C)C)CC2)c1 | 0.353
81 | COCCOCC(=O)N1C[C@@H]2CC[C@H]1CN(C1Cc3ccccc3C1)C2 | -9.04
82 | CN(C)C(=O)N1C[C@H]2CC[C@@H](C1)N(S(=O)(=O)c1cccnc1)C2 | -6.55
83 | Cc1cc(CN2C[C@@H]3CC[C@H]2CN(Cc2c(C)noc2C)C3)ccc1F | -6.74
84 | O=C(CC1CCCC1)N1C[C@@H]2C[C@@H]1CN2 | -0.714
